From PubChem
TDP2 absorb: TDP2 (human) inhibition, absorbance primary screen. O95551. recombinant TDP2, T5PNP hydrolysis, p-nitrophenol absorbance 415 nm. inhibition, % at 12.8 µM. actives 0.34% (n = 370,000);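 active = inhibition above the mean of all tested compounds plus 3 SD, set per campaign, cut at about 25% in these data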
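System: recombinant human TDP2 / Amount: 120 nM TDP2 per well / Also added: 5 mM T5PNP chromogenic substrate / Doses: 12.8 µM single point, 1% DMSO / Incubation: 2 h at 37 °C / Detection: p-Nitrophenol epi absorbance / Evaluation: % inhibition relative to enzyme-containing and enzyme-free wells / Repeats: singlicate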
MBD2 inh: inhibitors of human MBD2 binding to methylated oligonucleotide | Q9UBB5 | TR-FRET | inhibition, % at 4.4 µM | actives 0.31% (n = 370,000) | AID 686964; in the data active = inhibition above about 13%
LEDGF integ inh: blocks HIV-1 LEDGF/p75-dependent DNA integration | TR-FRET IN-LEDGF/p75 DNA integration, Eu/Cy5 | inhibition, % at 3.7 µM | actives 0.64% (n = 370,000) | AID 743269;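 active = inhibition above the screen-wide mean plus 3 SD, cut at about 13% in these data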;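 also: signal is the Cy5 over europium emission ratio at 671 and 618 nm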
UHRF1 binding: human UHRF1 methylated DNA binding inhibitors. Q96T88. UHRF1 binding to methylated oligo, TR-FRET. inhibition, % at 4.4 µM. actives 0.75% (n = 370,000); in the data active = inhibition above about 21%;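 also: UHRF1 SRA domain binding a hemimethylated CpG hairpin DNA probe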
PRMT1 FP inh: PRMT1 (human) inhibition, primary screen | recombinant PRMT1, activity-based probe fluorescence polarization | inhibition, % at 2.79 µM | actives 1.3% (n = 370,000) | AID 652257;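 active = inhibition above about 21% made by adding two undisclosed values, limit read from the data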
Target sequence (Q99873 whole entry, looked up): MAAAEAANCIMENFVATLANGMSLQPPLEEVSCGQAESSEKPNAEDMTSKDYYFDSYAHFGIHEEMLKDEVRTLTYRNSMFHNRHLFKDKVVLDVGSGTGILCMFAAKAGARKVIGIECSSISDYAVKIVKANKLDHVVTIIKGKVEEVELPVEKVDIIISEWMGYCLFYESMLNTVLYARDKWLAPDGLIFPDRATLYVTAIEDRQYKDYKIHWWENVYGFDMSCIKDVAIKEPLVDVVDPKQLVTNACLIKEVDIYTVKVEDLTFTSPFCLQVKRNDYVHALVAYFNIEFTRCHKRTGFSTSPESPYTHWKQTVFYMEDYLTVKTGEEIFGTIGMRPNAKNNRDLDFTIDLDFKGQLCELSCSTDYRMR
SIAE primary: inhibitors of human sialic acid acetylesterase SIAE; SIAE FP-Rh probe binding, fluorescence polarization; actives 0.69% (n = 370,000); inhibition, % at 9.66 µM;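 active = inhibition above a cutoff: mean of compounds within the control limits plus 3 SD of those, cut at about 17% in these data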
IN multimer up: activates HIV-1 integrase multimerization in LEDGF counter-screen. shares compounds with LEDGF integ inh. TR-FRET HIV-1 integrase multimerization, biochemical. activation, % at 7.7 µM. actives 17% (n = 2,000). AID 1053131; in the data active = activation above about 8.9%
TR-FRET interf: TR-FRET optical interference, LEDGF/p75 integration counter-screen | shares compounds with LEDGF integ inh | TR-FRET optical interference counterscreen, HIV-1 IN multimerization | inhibition, % at 7.7 µM | 2,000 tested, under 10 active;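 active = inhibition above the mean over all tested compounds plus 3 SD, which no compound reached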
LEDGF integ conf: LEDGF/p75-dependent HIV-1 integration inhibition, confirmation. shares compounds with LEDGF integ inh. TR-FRET LEDGF/p75-dependent HIV-1 integration, biochemical. inhibition, % at 3.7 µM. actives 36% (n = 2,000); in the data active = inhibition above about 14%
A number is an active result; 0 = inactive; - = no result given. Hits are enriched below; roughly 3.3% of the tested compounds scored in any of these assays.

SMILES | TDP2 absorb | MBD2 inh | LEDGF integ inh | UHRF1 binding | PRMT1 FP inh | SIAE primary | IN multimer up | TR-FRET interf | LEDGF integ conf
CCCCNC(=O)C[C@H]1C[C@@]2(C(=O)OC)C(=C[C@H](C(C)C)O[C@@H]2C2CC2)N(CCC2=CCCCC2)C1=O | 0 | 0 | 0 | 0 | 0 | 0 | - | - | -
Cc1ccccc1NC(=O)C1CCCN1S(=O)(=O)c1cccnc1 (stereo not drawn) | 0 | 0 | 0 | 0 | 0 | 0 | - | - | -
Cc1[nH]c(=O)[nH]c1C(=O)CCCCC(=O)OCC(=O)Nc1ccccn1 | 0 | 0 | 82 | 0 | 0 | 0 | 0 | 0 | 81
O=C(Nc1cccs1)Nc1ccccc1Cl | 0 | 0 | 15 | 0 | 0 | 0 | 0 | 0 | 0
Cc1ccccc1-c1cc2nc(NCc3cccnc3)n(C)c(=O)c2s1 | 0 | 0 | 90.8 | 0 | 0 | 0 | 0 | 0 | 0
CCOC(=O)C(=O)Cc1cccnn1 | 0 | 0 | 22 | 25 | 0 | 0 | 0 | 0 | 50
COCCNC(=O)CSC1=N/C(=C/c2ccc(Cl)c(Cl)c2)C(=O)N1c1ccccc1F | 0 | 0 | 91 | 0 | 0 | 0 | 0 | 0 | 0
COc1ccc(-c2nnn3c2Cn2c4ccccc4c(=O)n2[C@@H](C(C)C)C3)cc1 | 0 | 0 | 0 | 0 | 0 | 0 | - | - | -
Nn1c(SCC(=O)Nc2nccs2)nnc1-c1cc(-c2ccccc2)n[nH]1 | 0 | 0 | 0 | 0 | 0 | 0 | - | - | -
CCCCCc1c(O)nc(SCC(=O)NCC2CCCO2)[nH]c1=O (stereo not drawn) | 0 | 0 | 34.1 | 0 | 0 | 0 | 0 | 0 | 0
COc1ccc(-c2cc(-c3nnc4sc(-c5cccs5)nn34)[nH]n2)cc1 | 0 | 0 | 0 | 0 | 0 | 0 | - | - | -
Oc1ccc(-c2csc(Nc3ncccn3)n2)cc1O | 0 | 0 | 17 | 0 | 0 | 0 | 27 | 0 | 0
COc1ccc(C(=O)C2(C(=O)NC3CCCC3)CC(c3ccccc3C(F)(F)F)=NO2)cc1 (stereo not drawn) | 0 | 0 | 0 | 0 | 0 | 0 | - | - | -
O=C(NCc1ccccc1)c1cc(-c2ccco2)on1 | 0 | 0 | 16 | 0 | 0 | 0 | 0 | 0 | 0
CN(C)c1ccc(N/C=C/C(=O)c2ccco2)cc1 | 0 | 0 | 38 | 0 | 21 | 0 | 11 | 0 | 0
Cc1ccc(-c2nc3ncccn3c2NC(=O)c2cccc(C)c2)cc1 | 0 | 0 | 0 | 0 | 0 | 0 | - | - | -
CCn1c(C)[n+](CCCS(=O)(=O)[O-])c2cc(Cl)c(Cl)cc21 | 0 | 0 | 0 | 0 | 0 | 0 | - | - | -
O=c1c(O[C@H]2O[C@@H](CO)[C@H](O)[C@@H](O)[C@@H]2O)c(-c2ccc(O)cc2)oc2cc(O)cc(O)c12 | 0 | 0 | 0 | 0 | 0 | 0 | - | - | -
Cc1ccc(N2C(=O)c3ccccc3C2Nc2ccc(S(=O)(=O)N3CCOCC3)cc2)nc1 (stereo not drawn) | 0 | 0 | 0 | 0 | 0 | 0 | - | - | -
COC(=O)C1CN(Cc2cn(Cc3ccccc3)nn2)CCS(=O)(=O)N1Cc1ccc(F)cc1 (stereo not drawn) | 0 | 0 | 0 | 0 | 0 | 0 | - | - | -
Cc1ncc([N+](=O)[O-])n1CC(=O)Nc1cc(Cl)ccc1Cl | 0 | 0 | 52 | 0 | 0 | 0 | 0 | 0 | 0
CSC(=Cc1ccc(C(=O)c2ccc(C)cc2)n1C)S(C)=O (stereo not drawn) | 0 | 0 | 0 | 0 | 0 | 0 | - | - | -
O=C(CCSc1ccccc1)Nc1nnc(-c2ccccc2)o1 | 0 | 0 | 16 | 0 | 0 | 0 | 0 | 0 | 0
Cc1cc(C)nc(SCC(=O)NC2=NN=C(c3ccc(Br)cc3)CS2)n1 | 0 | 0 | 0 | 0 | 0 | 0 | - | - | -
CCOC(=O)CC[C@@H]1CC[C@]2(CCCN(Cc3cccs3)C2)O1 | 0 | 0 | 0 | 0 | 0 | 0 | - | - | -
CCc1cc2c(nc1CC)CCCN2S(=O)(=O)c1c(C)noc1C | 0 | 0 | 0 | 0 | 0 | 0 | - | - | -
COc1ccc(NC(=O)COC(=O)Cc2ccsc2)c(OC)c1 | 0 | 0 | 0 | 0 | 0 | 0 | - | - | -
